PAFAH1B3 FP inh – PAFAH1B3 enzyme inhibitors, primary screen, biochemical, fluorescence polarization, human; Platelet-activating factor acetylhydrolase IB subunit alpha1 (Homo sapiens), Q15102; recombinant PAFAH1B3, FP-rhodamine probe; inhibition, % at 3.39 µM; actives 0.28% (n = 340,000);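 active means inhibition above the screen-wide average of all tested compounds plus 3 SD, cut at about 25% in these data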;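 further: 0% = enzyme with DMSO only and 100% = wells lacking PAFAH1B3 protein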
Target sequence (Q15102 whole entry, looked up): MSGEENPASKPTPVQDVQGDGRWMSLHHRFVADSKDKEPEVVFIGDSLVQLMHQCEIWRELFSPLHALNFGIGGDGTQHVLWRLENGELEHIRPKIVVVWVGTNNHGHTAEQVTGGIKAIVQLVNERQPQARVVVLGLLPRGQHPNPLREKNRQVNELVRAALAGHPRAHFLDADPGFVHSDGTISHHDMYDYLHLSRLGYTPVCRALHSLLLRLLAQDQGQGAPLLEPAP
pPAFAH FP inh – pPAFAH enzyme inhibitors, primary screen, biochemical, fluorescence polarization, human; Platelet-activating factor acetylhydrolase (Homo sapiens), Q13093; recombinant pPAFAH, FP-rhodamine probe fluorescence polarization; inhibition, % at 3.39 µM; actives 1.5% (n = 330,000); AID 463082, 2010;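 active means inhibition above the mean inhibition across the screen plus 3 SD, cut at about 25% in these data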;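 further: inhibitors block binding of the rhodamine activity-based probe so polarization drops; 0% = enzyme with DMSO and 100% = wells lacking pPAFAH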
mABHD4 FP – ABHD4 inhibitors, primary screen, biochemical, fluorescence polarization, mouse. purified mABHD4, FP-Rh probe fluorescence polarization. inhibition, % at 8.92 µM. actives 0.54% (n = 370,000). AID 720543, 2013;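 active means inhibition exceeding the mean over every tested compound plus 3 SD, cut at about 30% in these data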;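 further: 0% = plate median of compound wells and 100% = S159A mutant with DMSO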
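Assay system: Wild-type mouse ABHD4 protein | Medium: HEPES pH 7.0 buffer, 150 mM NaCl, 0.01% Pluronic F-127 | Incubation: Enzyme–compound pre-incubation 45 min, then probe 60 min, both 25 °C | Technique: Fluorescence polarization with parallel and perpendicular emission, 525/598 nm | Evaluation: % inhibition of FP-Rh probe binding versus controls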
PAFAH2 inh – PAFAH2 enzyme inhibitors, primary screen, biochemical, fluorescence polarization, human; Platelet-activating factor acetylhydrolase 2, cytoplasmic (Homo sapiens), Q99487; recombinant PAFAH2, FP-rhodamine activity probe; inhibition, % at 3.39 µM; actives 0.99% (n = 340,000); AID 492956, 2010;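 active means inhibition above the mean over all tested compounds plus 3 SD, cut at about 30% in these data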;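 further: inhibitors block probe labeling of enzyme so polarization drops; 0% = enzyme with DMSO and 100% = wells lacking PAFAH2 protein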
HTRA1 inhibitor – HTRA1 serine protease inhibitors, primary screen, biochemical, fluorescence polarization, HTS; Q92743; recombinant HTRA1, FP-rhodamine activity-based probe; inhibition, % at 5.96 µM; actives 0.5% (n = 340,000); in the data active means inhibition above about 36%;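 further: 0% = enzyme with DMSO and 100% = wells lacking enzyme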
PAFAH1B2 inh – PAFAH1B2 enzyme inhibitors, primary screen, biochemical, fluorescence polarization, human | Platelet-activating factor acetylhydrolase IB subunit alpha2 (Homo sapiens), P68402 | recombinant PAFAH1B2, FP-rhodamine activity probe | inhibition, % at 3.39 µM | actives 1.2% (n = 340,000);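 active means inhibition above the mean of all tested compounds plus 3 SD, cut at about 24% in these data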;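 further: 0% = enzyme with DMSO and 100% = wells lacking PAFAH1B2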
Target sequence (P68402 whole entry, looked up): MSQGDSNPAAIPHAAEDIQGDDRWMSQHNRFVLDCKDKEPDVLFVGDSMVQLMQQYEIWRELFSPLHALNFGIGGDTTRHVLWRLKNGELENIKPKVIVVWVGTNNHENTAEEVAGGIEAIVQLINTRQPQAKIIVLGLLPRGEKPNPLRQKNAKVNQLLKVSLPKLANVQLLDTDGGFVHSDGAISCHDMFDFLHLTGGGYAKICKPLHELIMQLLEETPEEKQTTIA
The depositor's hits bear a star; . = no result shown. Rows were chosen to be rich in hits. Some 2.8% of all compounds tested hit in one or more screens of this group.

SMILES | PAFAH1B3 FP inh | pPAFAH FP inh | mABHD4 FP | PAFAH2 inh | HTRA1 inhibitor | PAFAH1B2 inh
CN(C)C(=O)COC(=O)c1ccccc1Nc1ccc(SC(F)F)cc1 | 9.5 | 25.8* | -29.5 | 5.6 | -14.3 | 4.1
Cc1ccccc1NS(=O)(=O)c1ccc(C)c(C(=O)N2CCOCC2)c1 | 3.9 | 33.5* | -3.0 | -2.7 | -3.5 | -1.1
O=C(O)c1ccccc1/C=N/Nc1ccc(S(=O)(=O)N2CCCC2)cc1[N+](=O)[O-] | 7.8 | 8.9 | 2.3 | -6.1 | -2.7 | 12.0
Cc1ccc(C(=O)O/N=C(\N)Cc2cccs2)c(Cl)c1 | 1.3 | 12.4 | . | 34.6* | -10.4 | 5.0
Nc1c(C(=O)NCc2ccccc2)sc2nc(N3CCOCC3)c3c(c12)CCCC3 | -8.9 | 27.3* | 6.6 | 5.7 | -47.9 | 4.4
CC(C)C[C@H](NC1(C(=O)NCCc2c[nH]c3ccccc23)CCOCC1)C(=O)NCCCc1ccccc1 | . | . | -5.2 | . | . | .
CC(=O)Nc1ccc2c(O)cc(S(=O)(=O)O)cc2c1 | 12.0 | . | 13.3 | -1.6 | 4.6 | 7.2
COc1ccc(N2Cc3ccc(C(=O)N/N=C\c4ccc(O)cc4O)cc3C2)cc1 | . | 39.2* | . | . | . | .
O=C(NCCO)C1(C(=O)C2CC2)CC(c2ccccn2)=NO1 (stereo not drawn) | . | . | 4.0 | . | . | .
CC(=O)NNC(=O)c1sc(=S)n2c1[nH]c(=O)c1sccc12 | 16.6 | 33.4* | 19.5 | 20.3 | 11.9 | 5.8
CN(CC(=O)Nc1ccc(F)cc1)C(=O)COC(=O)c1ccc(=O)n(Cc2ccccc2)n1 | 3.2 | 29.2* | 26.8 | 2.4 | -1.4 | 5.5
Cc1ccccc1Nc1nc(N)nc(COC(=O)c2ccccc2)n1 | -6.2 | 2.1 | 1.2 | 3.6 | 3.0 | -4.7
O=C1CC[C@@H](OCc2ccccc2)CCN1CC[C@H](Sc1ccccc1)c1ccccc1 | -1.8 | 31.8* | -1.9 | 32.6* | -45.2 | 5.3
O=C(NCCS(=O)(=O)c1ccc(Br)cc1)c1ccc(Cl)cc1 | -1.9 | 5.4 | 3.7 | 4.7 | 0.3 | 28.3*
O=C(COC(=O)c1ccc(Cl)c(Cl)c1)NC1CCCC1 | 9.1 | 34.2* | 4.4 | 57.8* | -1.1 | 5.0
O=C(c1ccc(Cl)cc1)N1CCN(c2ccccn2)CC1 | . | . | 1.5 | . | . | .
S=C(NCc1ccc(Cl)cc1Cl)Nc1ccccc1 | -4.1 | 33.2* | -11.1 | 0.7 | -24.9 | 5.8
COc1ccc2nc(SCC(N)=O)cc(C)c2c1 | -4.3 | -8.3 | 0.8 | 11.2 | 0.0 | -2.1
C=CCN1C(C(=O)OC)CN(Cc2cn(Cc3ccc(OC)cc3)nn2)CCS1(=O)=O (stereo not drawn) | . | . | 1.2 | . | . | .
COc1ccc(C(=O)CSC2=C(C#N)C3(CCCCC3)C(C#N)=C(N)N2)cc1 | 5.0 | 4.7 | -1.4 | 0.1 | -30.9 | 27.4*
CN(C)CC(=O)N[C@@H]1C[C@@H]2O[C@@H](CO)CC[C@@H]2O[C@@H]1CCc1ccc(C#Cc2ccccc2)cc1 | . | . | -1.3 | . | . | .
Cc1ccc(NC(=O)/C(C#N)=C(\N)C(Cl)(Cl)Cl)nc1 | 42.6* | 5.5 | . | 41.0* | 3.1 | 44.9*
CN1C(=O)c2cc(NC(=O)Nc3ccccc3)ccc2OC[C@H]2O[C@@H](CC(=O)NCC(F)(F)F)CC[C@@H]21 | . | . | 16.6 | . | . | .
Cc1ccc(C(=O)NCC(=O)OCC(=O)Nc2cc(S(=O)(=O)N3CCOCC3)ccc2C)cc1 | 1.7 | 2.7 | -0.2 | 1.7 | 2.8 | 4.5
CN(C)/C=C/C(=O)/C=C/c1cn(-c2ncc(C(F)(F)F)cc2Cl)c2ccccc12 | 2.2 | 25.6* | -3.7 | -1.8 | 4.8 | -4.2
SMILES | PAFAH1B3 FP inh | pPAFAH FP inh | mABHD4 FP | PAFAH2 inh | HTRA1 inhibitor | PAFAH1B2 inh
CCN(CC)c1ccc(C(=O)NNC(=O)CCNC(=O)c2ccccc2)cc1 | 0.1 | -3.6 | 5.8 | 4.2 | 0.8 | 2.6
CCc1ccc(S(=O)(=O)/N=C2\C=CC(=O)c3ccccc32)cc1 | . | 40.1* | . | . | . | .
CC(C)CC(CCOCCO)NC(=O)OCc1ccccc1[N+](=O)[O-] (stereo not drawn) | . | . | 2.4 | . | . | .
C[C@@H]1COc2cc(N3CCCC3)ccc2S(=O)(=O)N1C | . | . | 5.6 | . | . | .
Nc1c(C(=O)N/N=C/c2cccnc2)oc2nc(-c3ccco3)cc(-c3ccco3)c12 | . | 24.0 | 23.2 | . | . | .
O=C(N/N=C/C=C/c1ccco1)/C(=C/c1ccccc1)NC(=O)c1ccccc1 | 10.8 | 31.1* | 2.6 | 16.2 | 14.2 | 3.1
CC(/C=N/NC(=O)CSc1nnc(SCc2ccccc2)s1)=C\c1ccco1 | 8.6 | 27.0* | -11.3 | 6.8 | -43.6 | 0.0
Cc1ccc(C2Nc3ccc4ccccc4c3C3=C2C(=O)CC(C)(C)C3)o1 (stereo not drawn) | 10.9 | 11.5 | . | -4.8 | -9.3 | 3.4
Cc1cc(C)c(OCC(=O)OCC(=O)NCCC2=CCCCC2)c(C)c1 | 8.1 | 33.3* | 4.3 | -1.0 | -4.6 | 2.8
Nc1c(C(=O)N2CCOCC2)cnn1Cc1ccccc1 | . | . | -0.1 | . | . | .
CC(C)(C)N1C(=O)c2ccc(C(=O)O)cc2C1=O | 9.4 | -3.6 | 3.0 | 1.9 | -1.9 | 0.9
CC(=O)c1ccc(NC(=O)c2cccc(N3C(=O)c4ccccc4C3=O)c2)cc1 | -7.9 | 5.5 | . | -8.7 | -2.8 | -9.6
COc1ccc(Cn2ccc3ccc(-c4ccc5ccn(C(=O)c6ccccc6OC)c5c4)cc32)cc1 | . | . | -5.5 | . | . | .
CCCC1CCC2(CCCN2CCOC(=S)Nc2ccccc2OC)CC1 (stereo not drawn) | . | . | -7.2 | . | . | .
Cc1nc(C)c(-c2csc(Nc3cccc(O)c3)n2)s1 | 8.0 | 15.4 | 12.4 | 21.2 | -1.5 | 10.0
O=C(CC1SC(=O)N(c2ccccc2)C1=O)Nc1cccc2ccccc12 (stereo not drawn) | 1.7 | 25.3* | -8.0 | 1.6 | -5.3 | -0.5
COC(=O)[C@]12C[C@H](CC(=O)N3CCC(c4ccccc4)CC3)C(=O)N(CCc3ccc(OC)c(OC)c3)C1=C[C@H](C1CCCC1)O[C@@H]2C | . | . | -3.5 | . | . | .
CC(NCc1ccc(OCc2ccc(Cl)cc2)cc1)C(O)c1ccccc1 (stereo not drawn) | 7.3 | 4.8 | 18.1 | -1.8 | 1.5 | 63.6*
CCOc1cc(/C=C(/NC(C)=O)C(=O)O)cc(Cl)c1OCc1ccc(Br)cc1 | 3.7 | 31.1* | 9.9 | 9.6 | -4.8 | 5.9
COc1ccc(C(=S)N2CCOCC2)cc1OS(=O)(=O)c1ccc(Br)cc1 | 8.7 | -0.1 | 1.2 | 3.0 | -5.3 | 34.1*
O=C(Nc1cccc(-c2csc(Nc3ccccc3)n2)c1)c1cc([N+](=O)[O-])cc(C(F)(F)F)c1 | 27.2* | 29.5* | -3.5 | -14.3 | -7.0 | 28.1*
Cn1c(COc2ccc(Cl)cc2)nnc1SCc1ncc(-c2ccccc2)o1 | 12.1 | -3.9 | -3.0 | 14.1 | -13.3 | 36.0*
CCc1c(O)nc(SCC(=O)c2ccccc2)n(-c2ccccc2)c1=O | 8.8 | 26.2* | 0.4 | 13.6 | 7.7 | 1.0
O=C(COC(=O)c1cccc(F)c1)Nc1cccc(S(=O)(=O)N2CCCCC2)c1 | . | . | -12.9 | . | -21.6 | .

Assay outcomes: PubChem BioAssay, The Scripps Research Institute Molecular Screening Center
